Experimental data: ChEMBL document CHEMBL1671628, “Cell density and cell aging as factors modulating antifungal resistance of Candida albicans biofilms” (2008)
Values after ≈ are worked out from the molar mass of the structure shown.

Key:
[1] = test system: Candida albicans; test: Antifungal activity against 10^8 cells/ml Candida albicans SC5314 planktonic cells by XTT reduction assay; format: functional
How it was run: (§1)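 High-density planktonic suspensions (10^7 or 10^8 cells/ml) added to serially double-diluted drugs as in the NCCLS setup, run in parallel in RPMI 1640 + 2% glucose and YNB + 100 mM glucose. Viability read by XTT (1 mg/ml) with menadione (0.4 mM stock, 5:1), 3 h dark at 37°C, A490 minus blank wells. MIC50 = lowest concentration giving 50% reduction versus drug-free control.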

[2] = test system: Candida albicans; test: Antifungal activity against 10^7 cells/ml Candida albicans ATCC 90028 planktonic cells by XTT reduction assay; format: functional; how it was run: as §1
[3] = test system: Candida albicans; test: Antifungal activity against 10^3 cells/ml Candida albicans SC5314 by NCCLS method; format: functional
How it was run: (§2)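 Planktonic broth microdilution per NCCLS (CLSI): inoculum from 24-h SDA cultures adjusted to 0.5 McFarland at 520 nm, diluted in RPMI 1640 to about 0.5 × 10^3 to 2.5 × 10^3 cells/ml. Cells exposed to twofold drug dilutions, incubated 35°C for 48 h, then MIC read. Three separate occasions.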

[4] = test system: Candida albicans; test: Antifungal activity against 10^5 cells/ml Candida albicans ATCC 90028 by EUCAST method; format: functional
How it was run: (§3)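 EUCAST AFST planktonic broth microdilution: RPMI 1640 plus 2% glucose, inoculum 0.5 × 10^5 to 2.5 × 10^5 cells/ml, twofold drug dilutions. Performed on three different occasions.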

[5] = test system: Candida albicans; test: Antifungal activity against 24 hrs cultures of 10^7 cells/ml Candida albicans BF-1 biofilms by XTT reduction method; format: functional; settings: BF-1, 24 h
How it was run: (§4)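 Washed late-exponential cells at 1 × 10^7 cells/ml in YNB + 100 mM glucose were adhered 1.5 h at 37°C with shaking at 75 rpm, washed, then grown 24 or 48 h at 37°C, 75 rpm. Biofilms were washed and exposed 24 or 48 h at 37°C to twofold dilutions in RPMI + 2% glucose. Read by XTT at A490. MIC50 is 50% reduction vs drug-free control. Three experiments, four replicates.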

[6] = test system: Candida albicans; test: Antifungal activity against 10^3 cells/ml Candida albicans ATCC 90028 by NCCLS method; format: functional; how it was run: as §2
[7] = test system: Candida albicans; test: Antifungal activity against 10^3 cells/ml wild-type Candida albicans BF-1 by NCCLS method; format: functional; how it was run: as §2
[8] = test system: Candida albicans; test: Antifungal activity against 24 hrs cultures of 10^7 cells/ml Candida albicans ATCC 90028 biofilms by XTT reduction method; format: functional; settings: ATCC 90028, 24 h; how it was run: as §4
[9] = test system: Candida albicans; test: Antifungal activity against 48 hrs cultures of 10^7 cells/ml Candida albicans BF-1 biofilms by XTT reduction method; format: functional; settings: BF-1, 48 h; how it was run: as §4
[10] = test system: Candida albicans; test: Antifungal activity against 24 hrs cultures of 10^7 cells/ml Candida albicans SC5314 biofilms by XTT reduction assay; format: functional; settings: SC5314, 24 h; how it was run: as §4
[11] = test system: Candida albicans; test: Antifungal activity against 10^8 cells/ml Candida albicans ATCC 90028 planktonic cells by XTT reduction assay; format: functional; how it was run: as §1
[12] = test system: Candida albicans; test: Antifungal activity against 24 hrs cultures of 10^7 cells/ml biofilm-derived Candida albicans BF-1 planktonic cells hrs by XTT reduction method; format: functional; settings: BF-1, 24 h
How it was run: (§5)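 Biofilms grown 24 or 48 h from 1 × 10^7 cells/ml were washed, scraped and transferred into plates of twofold serially diluted drugs. They were incubated 24 or 48 h. MIC was read by XTT reduction (3 h at 37°C in the dark, A490 minus blank) as 50% reduction vs drug-free control.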

[13] = test system: Candida albicans; test: Antifungal activity against 48 hrs cultures of 10^8 cells/ml wild-type Candida albicans BF-1 biofilms by XTT reduction assay; settings: BF-1, 48 h
[14] = test system: Candida albicans; test: Antifungal activity against 24 hrs cultures of 10^7 cells/ml Candida albicans BF-1 planktonic cells by XTT reduction method; format: functional; settings: BF-1, 24 h
How it was run: (§6)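 Age-matched planktonic cultures were grown from the same 1 × 10^7 cells/ml YNB + 100 mM glucose suspension under the biofilm conditions for 24 or 48 h. They were tested against twofold drug dilutions by XTT reduction (3 h at 37°C in the dark, A490 minus blank). MIC50 is 50% reduction vs drug-free control.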

[15] = test system: Candida albicans; test: Antifungal activity against 24 hrs cultures of 10^7 cells/ml Candida albicans ATCC 90028 biofilms by XTT reduction assay; format: functional; settings: ATCC 90028, 24 h; how it was run: as §4
[16] = test system: Candida albicans; test: Antifungal activity against 48 hrs cultures of 10^7 cells/ml Candida albicans ATCC 90028 planktonic cells by XTT reduction method; format: functional; settings: ATCC 90028, 48 h; how it was run: as §6
[17] = test system: Candida albicans; test: Antifungal activity against 10^8 cells/ml wild-type Candida albicans BF-1 planktonic cells by XTT reduction assay; format: functional
How it was run: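 Planktonic suspensions at 1 × 10^8 cells/ml added to twofold serial drug dilutions in 96-well plates (NCCLS format). Run in parallel in RPMI 1640 + 2% glucose and YNB + 100 mM glucose. Readout by XTT reduction: XTT–menadione in PBS, 3 h at 37°C in the dark, A490 minus blank. MIC50 is 50% reduction vs drug-free control.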

[18] = test system: Candida albicans; test: Antifungal activity against 24 hrs cultures of 10^7 cells/ml Candida albicans ATCC 90028 planktonic cells by XTT reduction method; format: functional; settings: ATCC 90028, 24 h
How it was run: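 Standard 1 × 10^7 cells/ml suspension in YNB + 100 mM glucose propagated planktonically 24 h alongside age-matched biofilms, then exposed to twofold drug dilutions. Metabolic activity read by XTT–menadione reduction, 3 h dark, 37°C, A490 background-subtracted. MIC50 is the 50% reduction point versus drug-free control.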

[19] = test system: Candida albicans; test: Antifungal activity against 48 hrs cultures of 10^8 cells/ml Candida albicans ATCC 90028 biofilms by XTT reduction assay; settings: ATCC 90028, 48 h
[20] = test system: Candida albicans; test: Antifungal activity against 24 hrs cultures of 10^7 cells/ml biofilm-derived Candida albicans ATCC 90028 planktonic cells hrs by XTT reduction method; format: functional; settings: ATCC 90028, 24 h
How it was run: (§7)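 Biofilms grown from 1 × 10^7 cells/ml (YNB + 100 mM glucose, 1.5 h adherence, 37°C, 75 rpm) for 24 or 48 h, washed, scraped and moved to wells of serially double-diluted drugs. Incubated with drug 24 or 48 h, then XTT–menadione read at 490 nm. MIC50 = 50% reduction versus drug-free control.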

[21] = test system: Candida albicans; test: Antifungal activity against 24 hrs cultures of 10^7 cells/ml wild-type Candida albicans BF-1 biofilms by XTT reduction assay; format: functional; settings: BF-1, 24 h; how it was run: as §4
[22] = test system: Candida albicans; test: Antifungal activity against 10^7 cells/ml wild-type Candida albicans BF-1 planktonic cells by XTT reduction assay; format: functional; how it was run: as §1
[23] = test system: Candida albicans; test: Antifungal activity against 48 hrs cultures of 10^7 cells/ml Candida albicans ATCC 90028 biofilms by XTT reduction method; format: functional; settings: ATCC 90028, 48 h; how it was run: as §4
[24] = test system: Candida albicans; test: Antifungal activity against 48 hrs cultures of 10^7 cells/ml biofilm-derived Candida albicans BF-1 planktonic cells hrs by XTT reduction method; format: functional; settings: BF-1, 48 h; how it was run: as §7
[25] = test system: Candida albicans; test: Antifungal activity against 48 hrs cultures of 10^7 cells/ml biofilm-derived Candida albicans ATCC 90028 planktonic cells hrs by XTT reduction method; format: functional; settings: ATCC 90028, 48 h; how it was run: as §5
[26] = test system: Candida albicans; test: Antifungal activity against 10^5 cells/ml wild-type Candida albicans BF-1 by EUCAST method; format: functional; how it was run: as §3
[27] = test system: Candida albicans; test: Antifungal activity against 48 hrs cultures of 10^7 cells/ml Candida albicans BF-1 planktonic cells by XTT reduction method; format: functional; settings: BF-1, 48 h; how it was run: as §6

Structure (SMILES)	MIC [1] [µg/mL]	MIC [2] [µg/mL]	MIC [3] [µg/mL]	MIC [4] [µg/mL]	MIC [5] [µg/mL]	MIC [6] [µg/mL]	MIC [7] [µg/mL]	MIC [8] [µg/mL]	MIC [9] [µg/mL]	MIC [10] [µg/mL]	MIC [11] [µg/mL]	MIC [12] [µg/mL]	MIC [13] [µg/mL]	MIC [14] [µg/mL]	MIC [15] [µg/mL]	MIC [16] [µg/mL]	MIC [17] [µg/mL]	MIC [18] [µg/mL]	MIC [19] [µg/mL]	MIC [20] [µg/mL]	also measured
C[C@@H]1[C@H](O)[C@@H](C)/C=C/C=C/C=C/C=C/C=C/C=C/C=C/[C@H](O[C@@H]2O[C@H](C)[C@@H](O)[C@H](N)[C@@H]2O)C[C@@H]2O[C@](O)(C[C@@H](O)C[C@@H](O)[C@H](O)CC[C@@H](O)C[C@@H](O)CC(=O)O[C@H]1C)C[C@H](O)[C@H]2C(=O)O [AMPHOTERICIN B]	0.46 (≈ 0.498 µM)	0.23 (≈ 0.249 µM)	0.23 (≈ 0.249 µM)	0.23 (≈ 0.249 µM)	32 (≈ 34.6 µM)	0.23 (≈ 0.249 µM)	0.23 (≈ 0.249 µM)	16 (≈ 17.3 µM)	32 (≈ 34.6 µM)	32 (≈ 34.6 µM)	0.46 (≈ 0.498 µM)	1.87 (≈ 2.02 µM)	30 (≈ 32.5 µM)	0.93 (≈ 1.01 µM)	15 (≈ 16.2 µM)	0.46 (≈ 0.498 µM)	0.93 (≈ 1.01 µM)	0.46 (≈ 0.498 µM)	15 (≈ 16.2 µM)	0.46 (≈ 0.498 µM)	MIC [21]: 30 µg/mL (≈ 32.5 µM); MIC [22]: 0.46 µg/mL (≈ 0.498 µM); MIC [23]: 16 µg/mL (≈ 17.3 µM); MIC [24]: 3.75 µg/mL (≈ 4.06 µM); MIC [25]: 1.87 µg/mL (≈ 2.02 µM); MIC [26]: 0.23 µg/mL (≈ 0.249 µM); MIC [27]: 0.93 µg/mL (≈ 1.01 µM)
CC[C@H](C)C[C@H](C)CCCCCCCCC(=O)N[C@H]1C[C@@H](O)[C@@H](NCCN)NC(=O)[C@@H]2[C@@H](O)CCN2C(=O)[C@H]([C@H](O)CCN)NC(=O)[C@H]([C@H](O)[C@@H](O)c2ccc(O)cc2)NC(=O)[C@@H]2C[C@@H](O)CN2C(=O)[C@H]([C@@H](C)O)NC1=O [CASPOFUNGIN]	0.2 (≈ 0.183 µM)	0.2 (≈ 0.183 µM)	0.2 (≈ 0.183 µM)	0.2 (≈ 0.183 µM)	> 100	0.2 (≈ 0.183 µM)	0.2 (≈ 0.183 µM)	100 (≈ 91.5 µM)	> 100	> 100	0.2 (≈ 0.183 µM)	0.4 (≈ 0.366 µM)	> 100	0.4 (≈ 0.366 µM)	100 (≈ 91.5 µM)	0.4 (≈ 0.366 µM)	0.4 (≈ 0.366 µM)	0.2 (≈ 0.183 µM)	100 (≈ 91.5 µM)	0.2 (≈ 0.183 µM)	MIC [21]: > 100 µg/mL; MIC [22]: 0.2 µg/mL (≈ 0.183 µM); MIC [23]: 100 µg/mL (≈ 91.5 µM); MIC [24]: 0.2 µg/mL (≈ 0.183 µM); MIC [25]: 0.4 µg/mL (≈ 0.366 µM); MIC [26]: 0.2 µg/mL (≈ 0.183 µM); MIC [27]: 0.4 µg/mL (≈ 0.366 µM)
